From ChEMBL document CHEMBL1144602, “Synthesis and in vitro binding studies of substituted piperidine naphthamides. Part I: Influence of the substitution on the basic nitrogen and the position of the amide on the affinity for D2L, D4.2, and 5-HT2A receptors” (Bioorg Med Chem Lett, 2007)

What was measured:
D(2) dopamine receptor [1] = target: T1, D(2) dopamine receptor (Homo sapiens, UniProt P14416); assay: Displacement of [3H]spiperone from human cloned dopamine D2L receptor at 1 uM
How it was run: (§1)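 Single-point screen at 1 µM, reported as percent inhibition of radioligand binding: [3H]ketanserin at native rat 5-HT2A, [3H]nemonapride at human D4.2, [3H]spiperone at human D2L.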

D(4) dopamine receptor = target: T2, D(4) dopamine receptor (Homo sapiens, UniProt P21917); assay: Displacement of [3H]nemonapride from human cloned dopamine D4.2 receptor
T2 sequence (P21917 whole entry): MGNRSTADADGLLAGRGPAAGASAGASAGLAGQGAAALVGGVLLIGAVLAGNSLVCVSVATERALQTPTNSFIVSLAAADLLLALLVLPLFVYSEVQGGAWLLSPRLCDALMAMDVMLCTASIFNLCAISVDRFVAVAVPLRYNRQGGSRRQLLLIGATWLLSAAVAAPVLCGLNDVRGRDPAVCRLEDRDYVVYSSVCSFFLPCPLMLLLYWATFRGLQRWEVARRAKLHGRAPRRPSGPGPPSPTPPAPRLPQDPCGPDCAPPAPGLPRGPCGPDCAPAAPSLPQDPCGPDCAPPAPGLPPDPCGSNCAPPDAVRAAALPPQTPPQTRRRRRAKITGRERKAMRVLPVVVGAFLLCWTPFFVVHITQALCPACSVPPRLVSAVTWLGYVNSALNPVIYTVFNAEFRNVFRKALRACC
How it was run: (§2)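 Radioligands were [3H]ketanserin for native rat 5-HT2A, [3H]nemonapride for cloned human D4.2 and [3H]spiperone for cloned human D2L. Ki was determined only for compounds giving >50% inhibition in a 1 µM screen. Values are mean ± SD, n ≥ 2 unless noted.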

[2] = target: T3, D(4) dopamine receptor (Homo sapiens) (UniProt P21917); assay: Displacement of [3H]nemonapride from human cloned dopamine D4.2 receptor at 1 uM; how it was run: as §1
T3 sequence (whole entry): T2 sequence (P21917 whole entry)

[3] = target: 5-hydroxytryptamine receptor 2A (Rattus norvegicus) (UniProt P14842); assay: Displacement of [3H]ketanserin from rat cloned 5HT2A receptor at 1 uM
D(2) dopamine receptor [4] = target: T1, D(2) dopamine receptor; assay: Displacement of [3H]spiperone from human cloned dopamine D2L receptor; how it was run: as §2

T1 sequence (P14416 whole entry): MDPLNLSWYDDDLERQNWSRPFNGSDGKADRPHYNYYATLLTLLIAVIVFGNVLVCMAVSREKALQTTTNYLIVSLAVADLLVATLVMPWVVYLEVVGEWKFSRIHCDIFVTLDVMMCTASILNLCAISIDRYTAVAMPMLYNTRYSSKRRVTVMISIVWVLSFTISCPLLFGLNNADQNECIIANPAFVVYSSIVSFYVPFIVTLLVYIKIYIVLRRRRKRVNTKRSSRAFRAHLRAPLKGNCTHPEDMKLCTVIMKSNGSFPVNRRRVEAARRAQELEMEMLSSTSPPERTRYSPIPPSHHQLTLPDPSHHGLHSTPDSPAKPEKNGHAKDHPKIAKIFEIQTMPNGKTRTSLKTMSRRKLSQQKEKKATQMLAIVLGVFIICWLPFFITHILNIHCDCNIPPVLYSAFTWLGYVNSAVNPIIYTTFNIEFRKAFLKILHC
5-hydroxytryptamine receptor 2A (Rattus norvegicus), sequence (P14842 whole entry): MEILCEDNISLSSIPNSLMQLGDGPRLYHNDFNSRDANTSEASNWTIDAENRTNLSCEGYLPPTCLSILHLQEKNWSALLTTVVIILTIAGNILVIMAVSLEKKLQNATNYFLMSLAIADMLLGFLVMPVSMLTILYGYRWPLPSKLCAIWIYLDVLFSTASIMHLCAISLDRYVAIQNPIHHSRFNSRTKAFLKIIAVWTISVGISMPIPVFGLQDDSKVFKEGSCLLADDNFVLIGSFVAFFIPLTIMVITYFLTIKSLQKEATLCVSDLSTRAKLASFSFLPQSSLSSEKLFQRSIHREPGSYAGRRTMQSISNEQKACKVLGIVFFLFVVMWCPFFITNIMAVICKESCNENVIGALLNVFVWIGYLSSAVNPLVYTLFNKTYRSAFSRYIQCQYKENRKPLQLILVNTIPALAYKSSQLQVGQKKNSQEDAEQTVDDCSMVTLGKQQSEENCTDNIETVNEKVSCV

Activity (D(2) dopamine receptor [1]) | Ki (D(4) dopamine receptor) | Activity [2] | Activity [3] | Structure (SMILES) | Ki (D(2) dopamine receptor [4])
3% | 230 nM | – | – | O=C(NC1CCN(CCc2ccccc2)CC1)c1cccc2ccccc12 | –
0% | – | 52% | 35% | O=C(c1cccc2ccccc12)N1CCC(NCCCc2ccccc2)CC1 | –
13% | 63 nM | – | – | O=C(NC1CCN(CCCc2ccccc2)CC1)c1ccc2ccccc2c1 | –
0% | – | 45% | – | O=C(NC1CCN(CC[C@H](O)c2ccccc2)CC1)c1cccc2ccccc12 | –
18% | 362 nM | – | – | O=C(NC1CCN(CCCCc2ccccc2)CC1)c1cccc2ccccc12 | –
22% | 281 nM | – | – | O=C(NC1CCN(CCCCc2ccccc2)CC1)c1ccc2ccccc2c1 | –
9% | 71 nM | – | – | O=C(NC1CCN(CCCc2ccccc2)CC1)c1cccc2ccccc12 | –

The next lines start with the molecule.

Structure (SMILES) | Activity (D(2) dopamine receptor [1]) | Ki (D(4) dopamine receptor) | Activity [2] | Activity [3] | Ki (D(2) dopamine receptor [4])
O=C(c1ccc2ccccc2c1)N1CCC(NCCc2ccccc2)CC1 | 0% | 210 nM | – | 50% | –
O=C(c1cccc2ccccc12)N1CCC(NCCc2ccccc2)CC1 | 0% | – | 16% | – | –
CC(c1ccccc1)N1CCC(NC(=O)c2ccc3ccccc3c2)CC1 (centres undefined) | – | 29 nM | – | – | –
O=C(NC1CCN(CCc2ccccc2)CC1)c1ccc2ccccc2c1 | 7% | 139 nM | – | – | –
CC(c1ccccc1)N1CCC(NC(=O)c2cccc3ccccc23)CC1 (centres undefined) | 11% | – | 21% | – | –
O=C(c1ccc2ccccc2c1)N1CCC(NCCCc2ccccc2)CC1 | 0% | 222 nM | – | 41% | –
O=C(NC1CCN(Cc2ccccc2)CC1)c1cccc2ccccc12 | – | 162 nM | – | – | > 1000 nM
O=C(c1cccc2ccccc12)N1CCC(NCc2ccccc2)CC1 | 0% | – | 1% | 10% | –
O=C(c1ccc2ccccc2c1)N1CCC(NCC[C@H](O)c2ccccc2)CC1 | – | – | 49% | – | –
O=C(c1ccc2ccccc2c1)N1CCC(NCc2ccccc2)CC1 | 0% | 167 nM | – | 8% | –
O=C(NC1CCN(Cc2ccccc2)CC1)c1ccc2ccccc2c1 | – | 11 nM | – | – | > 1000 nM
